“Also recorded” adds a separate entry of the source.
How the values were obtained:
[1] = biological target: T1, RGS4 stimulation of Gαi1 (R178M/A326S) GTP hydrolysis (Rattus norvegicus, UniProt P49799); assay: Receptor-independent steady-state GTPase acceleration protein assay; assay type: biochemical; settings: read-out: SS-GAP IC50; 200 nM Δ51 RGS4-MBP, 6 μM Gαi1 (R178M/A326S), 300 μM GTP
T1 sequence (P49799 52-205): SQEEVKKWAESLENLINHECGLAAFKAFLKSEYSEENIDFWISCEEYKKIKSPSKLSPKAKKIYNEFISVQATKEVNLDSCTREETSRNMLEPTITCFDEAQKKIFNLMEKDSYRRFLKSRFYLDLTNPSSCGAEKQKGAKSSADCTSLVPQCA
Procedure, shortened: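 Receptor-independent GTPase: Δ51 RGS4 (residues 52-205)-MBP with His-tagged Gαi1 R178M/A326S. Buffer: 50 mM HEPES pH 7.4, 100 mM NaCl, 0.01% Lubrol, 5 mM MgCl, 10 μg/mL BSA. Test compound in half-log steps, 100 nM–100 μM. Started with GTP; 120 min at room temperature. Quenched with HCl/malachite green plus citrate stabiliser, 20 min, then A630. IC50 by nonlinear regression; three independent experiments, duplicate wells.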

RGS4-Gαo binding [2] = biological target: T2, RGS4-Gαo binding (Rattus norvegicus, UniProt P49799); assay: Flow Cytometry Protein Interaction Assay; settings: read-out: FCPIA IC50, compounds 100 nM-100 μM, three independent experiments
T2 sequence (P49799 52-205 limits assumed): T1 sequence (P49799 52-205)
Procedure, shortened: (§1)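 Multiplexed bead assay: biotinylated MBP-Δ51 RGS4, cysteine-free Δ51 RGS4 (seven RGS-box Cys→Ala) and His-tagged RGS8 (61–198) on separate streptavidin Luminex bead sets. Buffer 50 mM HEPES pH 7.4, 100 mM NaCl, 0.1% lubrol, 1% BSA. Test compound (100 nM–100 μM) for 15 min at RT. AlexaFluor532-Gαo (30 nM final) with GDP·AlF4 and 1 mM MgCl for 30 min at RT. Read by flow cytometry; nonlinear regression.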

RGS19 = biological target: T3, RGS19 (Homo sapiens, UniProt P49795); assay: Multiplexed FCPIA, RGS19; assay type: binding; settings: 100 nM to 100 μM
T3 sequence (P49795 1-206 limits assumed): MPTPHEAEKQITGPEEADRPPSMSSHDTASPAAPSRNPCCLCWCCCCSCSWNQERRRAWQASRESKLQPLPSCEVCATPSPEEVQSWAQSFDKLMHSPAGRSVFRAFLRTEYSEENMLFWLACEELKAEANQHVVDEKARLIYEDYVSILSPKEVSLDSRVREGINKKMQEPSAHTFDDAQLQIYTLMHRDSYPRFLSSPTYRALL
Procedure, shortened: (§2)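 Biotinylated RGS proteins (RGS16 full-length, RGS19 ΔC11, both MBP fusions) were each coupled to separate streptavidin Luminex bead sets and pooled per well. Buffer: 50 mM HEPES pH 7.4, 100 mM NaCl, 0.1% lubrol, 1% BSA. Test compound (100 nM–100 μM) or DMSO added for 15 min at room temperature. AlexaFluor 532-Gαo (30 nM final) with GDP·AlF4/1 mM MgCl added for 30 min. Flow-cytometric binding read; nonlinear regression.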

[3] = tested on: RGS4 in HEK293-FlpIn-TREx/M3R/RGS4 cells; assay: Cell-based calcium signaling assay in M3-R4 cells; design: species or system human; settings: read-out: Cellular Activity IC50, Dox treated, carbachol-stimulated calcium
RGS4-Gαo binding [4] = biological target: T2, RGS4-Gαo binding; assay: FCPIA reversibility; settings: 100 μM compound; for inhibition of RGS4-G-protein binding: FCPIA; for reversibility of RGS4 inhibition: beads washed three times, ten minute washing period
Procedure, shortened: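 Biotinylated RGS4 on streptavidin Luminex beads preincubated 30 min at room temperature with 100 μM test compound or DMSO, then washed three times in 50 mM HEPES pH 7.4/100 mM NaCl/0.1% lubrol/1% BSA. Beads split: one set re-dosed with 100 μM compound, other DMSO. Each then mixed with AlexaFluor 532-Gαo (30 nM final) plus GDP·AlF4/1 mM MgCl. Binding read by flow cytometry. Three independent experiments.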

RGS7 = biological target: T4, RGS7 (Homo sapiens, UniProt P49802); assay: Multiplexed FCPIA, RGS7; assay type: binding; settings: 100 nM to 100 μM, RGS7 lacks cysteine residues
T4 sequence (P49802 333-448 limits assumed): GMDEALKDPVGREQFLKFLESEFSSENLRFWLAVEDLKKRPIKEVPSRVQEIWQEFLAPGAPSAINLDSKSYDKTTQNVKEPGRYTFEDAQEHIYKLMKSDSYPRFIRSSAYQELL

RGS8 = biological target: T5, RGS8 (Homo sapiens, UniProt P57771); assay: Multiplexed FCPIA, RGS8; assay type: binding
T5 sequence (P57771 61-198 isoform P57771-2): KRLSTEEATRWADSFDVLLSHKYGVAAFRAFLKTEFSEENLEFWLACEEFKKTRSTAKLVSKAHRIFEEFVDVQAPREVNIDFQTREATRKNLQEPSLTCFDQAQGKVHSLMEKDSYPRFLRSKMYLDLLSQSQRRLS
Procedure, shortened: as §1

RGS4 (-Cys) = RGS4 (-Cys) (Homo sapiens, UniProt P49798, C132A/C148A/C183A/C197A/C204A/C71A/C95A); assay: Multiplexed FCPIA, RGS4 lacking cysteines; assay type: binding
Procedure, shortened: as §1

RGS16 = biological target: T6, RGS16 (Homo sapiens, UniProt O15492); assay: Multiplexed FCPIA, RGS16; assay type: binding; settings: 100 nM to 100 μM
T6 sequence (O15492 1-202): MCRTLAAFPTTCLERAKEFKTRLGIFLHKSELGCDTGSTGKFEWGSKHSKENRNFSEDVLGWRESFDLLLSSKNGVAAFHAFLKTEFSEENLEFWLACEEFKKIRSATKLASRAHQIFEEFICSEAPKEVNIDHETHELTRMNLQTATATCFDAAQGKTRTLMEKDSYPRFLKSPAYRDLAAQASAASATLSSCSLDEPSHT
Procedure, shortened: as §2

Chain of RGS4 (-Cys) (P49798 52-205 C71A/C95A/C132A/C148A/C183A/C197A/C204A limits assumed, species assumed): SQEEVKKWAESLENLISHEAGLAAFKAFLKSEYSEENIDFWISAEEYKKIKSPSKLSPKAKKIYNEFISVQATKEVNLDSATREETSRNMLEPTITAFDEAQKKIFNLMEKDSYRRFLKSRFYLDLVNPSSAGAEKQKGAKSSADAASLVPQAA

activity against RGS16 (RGS16) | SMILES | IC50 [1] [µM] | IC50 (RGS4-Gαo binding [2]) [µM] | potency difference RGS4 versus RGS19 (RGS19) [fold] | IC50 [3] [µM] | inhibition of RGS4-G-protein binding (RGS4-Gαo binding [4]) | reversibility of RGS4 inhibition (RGS4-Gαo binding [4]) | activity towards RGS7 (RGS7) | Inhibition of Gα binding to RGS8 (RGS8) | Inhibition of Gα binding to RGS4 (-Cys) (RGS4 (-Cys))
 | CN1C(=O)/C(=C\c2ccc(Br)s2)C(=O)NC1=S [CID 1777233] | 9.4 | 15.3 | 2 | 20 | greater than 85% | more than 50% |  |  | 
 | O=C1NC(=S)N(c2ccccc2F)C(=O)/C1=C\c1cccs1 [CID 1905297] | 35.6 | 27.9 |  | 23.8 | greater than 85% | more than 50% |  |  | 
 | Cc1ccc(/C=C2\C(=O)NC(=S)N(c3ccc(F)cc3)C2=O)s1 [CID 1389577] | 10.9 | 18.3 |  | 15 | greater than 85% | more than 50% | showed activity towards RGS7; also recorded: activity was observed |  | 
 | COc1ccc(NC(=O)/C(Cl)=C(/Cl)[S+]([O-])Cc2ccccc2)cn1 (stereo not drawn) [CID 1472216] | 1.6 ± 0.4 | 1.7 ± 0.5 |  |  |  |  |  |  | 
 | Br.CCCN1CCc2cc(O)cc3c2[C@H]1Cc1ccc(O)c(O)c1-3 [CID 10069059] |  |  |  |  |  |  |  | Inhibition of Gα binding to RGS4 (-Cys) or RGS8 occurred | Inhibition of Gα binding to RGS4 (-Cys) or RGS8 occurred
 | Br.CN1CCc2cc(O)cc3c2[C@H]1Cc1ccc(O)c(O)c1-3 [CID 11957531] |  |  |  |  |  |  |  | Inhibition of Gα binding to RGS4 (-Cys) or RGS8 occurred | Inhibition of Gα binding to RGS4 (-Cys) or RGS8 occurred
activity was observed | O=C1N=c2ccccc2=C1c1c(O)n(-c2cccc(F)c2)[nH]c1=O [CID 5428579] | 55.8 | 8.2 |  | 35.5 | greater than 85% | more than 50% | showed activity towards RGS7; also recorded: activity was observed |  | 
